In brackets after ≈: the same amount, converted by molar mass.
Columns and labels:
Type in all cases: functional
Streptococcus pneumoniae [1] = assay: Antibacterial activity against erythromycin-susceptible Streptococcus pneumoniae ATCC 49619 by broth microdilution method
Summary of the method: (§1)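 Strains were ATCC reference strains or clinical isolates from China's national antimicrobial resistance surveillance network (MOHNARIN). In vitro activity was measured by broth microdilution following NCCLS recommendations. Results are reported as minimum inhibitory concentration (MIC) in mg/L.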

Haemophilus influenzae [2] = assay: Antibacterial activity against erythromycin-susceptible Haemophilus influenzae 07O114 by broth microdilution method; summary of the method: as §1
Haemophilus influenzae [3] = assay: Antibacterial activity against erythromycin-susceptible Haemophilus influenzae 07O339 by broth microdilution method; summary of the method: as §1
Haemophilus influenzae [4] = assay: Antibacterial activity against erythromycin-susceptible Haemophilus influenzae 07O394 by broth microdilution method; summary of the method: as §1
Staphylococcus aureus [5] = assay: Antibacterial activity against methicillin-susceptible Staphylococcus aureus ANS46 by broth microdilution method; summary of the method: as §1
Streptococcus pneumoniae [6] = assay: Antibacterial activity against erythromycin-susceptible Streptococcus pneumoniae 07H252 by broth microdilution method; summary of the method: as §1
Haemophilus influenzae [7] = assay: Antibacterial activity against erythromycin-susceptible Haemophilus influenzae ATCC 49247 by broth microdilution method; summary of the method: as §1
Streptococcus pyogenes [8] = assay: Antibacterial activity against erythromycin-susceptible Streptococcus pyogenes 07U086 by broth microdilution method; summary of the method: as §1
Staphylococcus aureus [9] = assay: Antibacterial activity against methicillin-susceptible Staphylococcus aureus ATCC 29213 by broth microdilution method; summary of the method: as §1
Streptococcus pyogenes [10] = assay: Antibacterial activity against erythromycin-resistant Streptococcus pyogenes 03-233 by broth microdilution method
Summary of the method: (§2)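 Clinical isolates were supplied by China's Ministry of Health National Antimicrobial Resistance Investigation Net (MOHNARIN). Activity was reported as minimum inhibitory concentration (MIC), determined by broth microdilution following NCCLS recommendations.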

Streptococcus pyogenes [11] = assay: Antibacterial activity against erythromycin-resistant Streptococcus pyogenes 01-533 by broth microdilution method; summary of the method: as §2
Streptococcus pneumoniae [12] = assay: Antibacterial activity against erythromycin-resistant Streptococcus pneumoniae 07D201 by broth microdilution method; summary of the method: as §2
[13] = system: Staphylococcus epidermidis; assay: Antibacterial activity against methicillin-resistant Staphylococcus epidermidis 07R066 by broth microdilution method; summary of the method: as §2
[14] = system: Staphylococcus epidermidis; assay: Antibacterial activity against methicillin-susceptible Staphylococcus epidermidis 07C134 by broth microdilution method; summary of the method: as §2
[15] = system: Staphylococcus epidermidis; assay: Antibacterial activity against methicillin-resistant Staphylococcus epidermidis 07A066 by broth microdilution method; summary of the method: as §2
[16] = system: Staphylococcus epidermidis; assay: Antibacterial activity against methicillin-susceptible Staphylococcus epidermidis 07T202 by broth microdilution method; summary of the method: as §1
Streptococcus pneumoniae [17] = assay: Antibacterial activity against erythromycin-resistant Streptococcus pneumoniae 07P390 by broth microdilution method; summary of the method: as §2
Streptococcus pyogenes [18] = assay: Antibacterial activity against erythromycin-susceptible Streptococcus pyogenes 07U084 by broth microdilution method; summary of the method: as §1

Row | SMILES | MIC (Streptococcus pneumoniae [1]) [µg/mL] | MIC (Haemophilus influenzae [2]) [µg/mL] | MIC (Haemophilus influenzae [3]) [µg/mL] | MIC (Haemophilus influenzae [4]) [µg/mL] | MIC (Staphylococcus aureus [5]) [µg/mL] | MIC (Streptococcus pneumoniae [6]) [µg/mL] | MIC (Haemophilus influenzae [7]) [µg/mL] | MIC (Streptococcus pyogenes [8]) [µg/mL] | MIC (Staphylococcus aureus [9]) [µg/mL] | MIC (Streptococcus pyogenes [10]) [µg/mL] | MIC (Streptococcus pyogenes [11]) [µg/mL] | MIC (Streptococcus pneumoniae [12]) [µg/mL] | MIC [13] [µg/mL] | MIC [14] [µg/mL] | MIC [15] [µg/mL] | MIC [16] [µg/mL] | MIC (Streptococcus pneumoniae [17]) [µg/mL] | MIC (Streptococcus pyogenes [18]) [µg/mL]
1 | CC[C@H]1OC(=O)[C@H](C)C(=O)[C@H](C)[C@@H](O[C@@H]2O[C@H](C)C[C@H](N(C)C)[C@H]2O)[C@@](C)(OC)C[C@@H](C)C(=O)[C@H](C)[C@H]2N(CCCSc3ccoc3C)C(=O)O[C@]12C | 0.031 (≈ 0.0404 µM) | 8 (≈ 10.4 µM) | 16 (≈ 20.9 µM) | 16 (≈ 20.9 µM) | > 16 | 1 (≈ 1.3 µM) | 16 (≈ 20.9 µM) | 0.125 (≈ 0.163 µM) | 0.25 (≈ 0.326 µM) | > 16 | 0.5 (≈ 0.652 µM) | > 16 | 0.25 (≈ 0.326 µM) | 0.25 (≈ 0.326 µM) | 0.25 (≈ 0.326 µM) | > 16 | 0.25 (≈ 0.326 µM) | 0.125 (≈ 0.163 µM)
2 | CC[C@H]1OC(=O)[C@H](C)C(=O)[C@H](C)[C@@H](O[C@@H]2O[C@H](C)C[C@H](N(C)C)[C@H]2O)[C@@](C)(OC)C[C@@H](C)C(=O)[C@H](C)[C@H]2N(CCCSc3nnnn3-c3ccccc3)C(=O)O[C@]12C | 0.125 (≈ 0.15 µM) | 16 (≈ 19.3 µM) | 32 (≈ 38.5 µM) | 32 (≈ 38.5 µM) | > 32 | 1 (≈ 1.2 µM) | 16 (≈ 19.3 µM) | 0.125 (≈ 0.15 µM) | 0.25 (≈ 0.301 µM) | > 32 | 2 (≈ 2.41 µM) | > 32 | 0.25 (≈ 0.301 µM) | 0.5 (≈ 0.602 µM) | 0.5 (≈ 0.602 µM) | > 32 | 0.5 (≈ 0.602 µM) | 0.125 (≈ 0.15 µM)
3 | CC[C@H]1OC(=O)[C@H](C)C(=O)[C@H](C)[C@@H](O[C@@H]2O[C@H](C)C[C@H](N(C)C)[C@H]2O)[C@@](C)(OC)C[C@@H](C)C(=O)[C@H](C)[C@H]2N(CCCSc3nccc(C)n3)C(=O)O[C@]12C | 0.062 (≈ 0.0796 µM) | 8 (≈ 10.3 µM) | 8 (≈ 10.3 µM) | 8 (≈ 10.3 µM) | > 32 | 8 (≈ 10.3 µM) | 8 (≈ 10.3 µM) | 0.125 (≈ 0.16 µM) | 0.5 (≈ 0.642 µM) | 2 (≈ 2.57 µM) | 2 (≈ 2.57 µM) | > 32 | 0.25 (≈ 0.321 µM) | 0.25 (≈ 0.321 µM) | 0.5 (≈ 0.642 µM) | > 32 | 0.25 (≈ 0.321 µM) | 0.125 (≈ 0.16 µM)
4 | CC[C@H]1OC(=O)[C@H](C)C(=O)[C@H](C)[C@@H](O[C@@H]2O[C@H](C)C[C@H](N(C)C)[C@H]2O)[C@@](C)(OC)C[C@@H](C)C(=O)[C@H](C)[C@H]2N(CCCSc3nncs3)C(=O)O[C@]12C | ≤ 0.016 | 2 (≈ 2.59 µM) | 2 (≈ 2.59 µM) | 2 (≈ 2.59 µM) | > 16 | 2 (≈ 2.59 µM) | 2 (≈ 2.59 µM) | 0.062 (≈ 0.0804 µM) | 0.25 (≈ 0.324 µM) | > 16 | 1 (≈ 1.3 µM) | > 16 | 0.5 (≈ 0.648 µM) | 0.25 (≈ 0.324 µM) | 0.25 (≈ 0.324 µM) | > 16 | 0.5 (≈ 0.648 µM) | 0.062 (≈ 0.0804 µM)
5 | CC[C@H]1OC(=O)[C@H](C)[C@@H](O[C@H]2C[C@@](C)(OC)[C@@H](O)[C@H](C)O2)[C@H](C)[C@@H](O[C@@H]2O[C@H](C)C[C@H](N(C)C)[C@H]2O)[C@](C)(OC)C[C@@H](C)C(=O)[C@H](C)[C@@H](O)[C@]1(C)O [CLARITHROMYCIN] | 0.031 (≈ 0.0414 µM) | 4 (≈ 5.35 µM) | 8 (≈ 10.7 µM) | 8 (≈ 10.7 µM) | > 32 | 0.062 (≈ 0.0829 µM) | 4 (≈ 5.35 µM) | 0.031 (≈ 0.0414 µM) | 0.25 (≈ 0.334 µM) | > 32 | 2 (≈ 2.67 µM) | > 32 | 0.125 (≈ 0.167 µM) | 0.25 (≈ 0.334 µM) | 8 (≈ 10.7 µM) | > 32 | 2 (≈ 2.67 µM) | 0.031 (≈ 0.0414 µM)
6 | CC[C@H]1OC(=O)[C@H](C)C(=O)[C@H](C)[C@@H](O[C@@H]2O[C@H](C)C[C@H](N(C)C)[C@H]2O)[C@@](C)(OC)C[C@@H](C)C(=O)/C(C)=C/[C@]1(C)OC(=O)NCCCSc1ncnc2[nH]ncc12 | 0.5 (≈ 0.621 µM) | > 16 | > 16 | > 16 | > 16 | 8 (≈ 9.94 µM) | > 16 | 0.25 (≈ 0.311 µM) | 0.5 (≈ 0.621 µM) | > 16 | 8 (≈ 9.94 µM) | > 16 | 0.5 (≈ 0.621 µM) | 0.5 (≈ 0.621 µM) | 0.5 (≈ 0.621 µM) | > 16 | 16 (≈ 19.9 µM) | 0.25 (≈ 0.311 µM)
7 | CC[C@H]1OC(=O)[C@H](C)C(=O)[C@H](C)[C@@H](O[C@@H]2O[C@H](C)C[C@H](N(C)C)[C@H]2O)[C@@](C)(OC)C[C@@H](C)C(=O)[C@H](C)[C@H]2N(CCCSc3nc(C)cc(C)n3)C(=O)O[C@]12C | 0.062 (≈ 0.0782 µM) | 8 (≈ 10.1 µM) | 4 (≈ 5.04 µM) | 8 (≈ 10.1 µM) | > 32 | 2 (≈ 2.52 µM) | 4 (≈ 5.04 µM) | 0.125 (≈ 0.158 µM) | 0.5 (≈ 0.63 µM) | > 32 | 2 (≈ 2.52 µM) | > 32 | 0.5 (≈ 0.63 µM) | 0.5 (≈ 0.63 µM) | 0.5 (≈ 0.63 µM) | > 32 | 1 (≈ 1.26 µM) | 0.125 (≈ 0.158 µM)
8 | CC[C@H]1OC(=O)[C@H](C)C(=O)[C@H](C)[C@@H](O[C@@H]2O[C@H](C)C[C@H](N(C)C)[C@H]2O)[C@](C)(OC)C[C@@H](C)C(=O)[C@H](C)[C@H]2N(CCCCn3cnc(-c4cccnc4)c3)C(=O)O[C@]12C [TELITHROMYCIN] | 0.031 (≈ 0.0382 µM) | 4 (≈ 4.93 µM) | 4 (≈ 4.93 µM) | 4 (≈ 4.93 µM) | > 16 | 0.062 (≈ 0.0764 µM) | 4 (≈ 4.93 µM) | 0.062 (≈ 0.0764 µM) | 0.125 (≈ 0.154 µM) | 2 (≈ 2.46 µM) | 0.25 (≈ 0.308 µM) | 1 (≈ 1.23 µM) | 0.125 (≈ 0.154 µM) | 0.125 (≈ 0.154 µM) | 0.125 (≈ 0.154 µM) | > 16 | 0.031 (≈ 0.0382 µM) | 0.062 (≈ 0.0764 µM)
9 | CC[C@H]1OC(=O)[C@H](C)C(=O)[C@H](C)[C@@H](O[C@@H]2O[C@H](C)C[C@H](N(C)C)[C@H]2O)[C@@](C)(OC)C[C@@H](C)C(=O)[C@H](C)[C@H]2N(CCCSc3nnnn3C)C(=O)O[C@]12C | 0.031 (≈ 0.0403 µM) | 8 (≈ 10.4 µM) | 8 (≈ 10.4 µM) | 8 (≈ 10.4 µM) | > 32 | 8 (≈ 10.4 µM) | 8 (≈ 10.4 µM) | 0.062 (≈ 0.0806 µM) | 0.25 (≈ 0.325 µM) | > 32 | 1 (≈ 1.3 µM) | > 32 | > 32 | 0.25 (≈ 0.325 µM) | 1 (≈ 1.3 µM) | > 32 | 0.5 (≈ 0.65 µM) | 0.062 (≈ 0.0806 µM)

Reference: ChEMBL document CHEMBL1649395, “Synthesis and antibacterial activity of novel ketolides with 11,12-sulfur contained aryl alkyl side chains” (2011)
